Publication PMC3644855 (Nuclear medicine and biology, 2009)
Where “and” joins values, the source holds several entries; their conditions need not be identical. Identical values can stand only once. Like-named read-outs stand apart in the source and are kept apart here.

Key:
5-HT1A receptor [1] = molecular target: T1, 5-HT1A receptor (Rattus norvegicus, UniProt P19327); test: Brain tissue specific binding ratio [; format: in vivo
T1 sequence (P19327 1-422): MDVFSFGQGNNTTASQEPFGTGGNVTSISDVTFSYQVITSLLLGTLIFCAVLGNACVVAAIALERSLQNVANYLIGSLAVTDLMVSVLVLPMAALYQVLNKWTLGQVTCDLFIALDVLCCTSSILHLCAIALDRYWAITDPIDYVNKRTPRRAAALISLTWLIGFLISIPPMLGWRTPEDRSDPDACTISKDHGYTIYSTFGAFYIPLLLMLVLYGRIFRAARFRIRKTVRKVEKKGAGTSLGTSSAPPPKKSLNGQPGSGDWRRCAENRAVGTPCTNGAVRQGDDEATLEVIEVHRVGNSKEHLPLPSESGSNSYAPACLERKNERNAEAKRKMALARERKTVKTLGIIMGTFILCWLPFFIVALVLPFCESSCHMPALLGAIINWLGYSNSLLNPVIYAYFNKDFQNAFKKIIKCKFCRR
How it was run: (§1)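 Male Sprague-Dawley rats (220–260 g, 3 per group), awake, got i.v. 0.5–1 mCi 18F-labelled test compound in 100 μL, carrying 1, 11 or 18 nmol unlabelled compound; killed at 5 or 30 min. Dissected brain regions and plasma, spiked with internal standard, homogenized at pH 12.5, extracted with hexane:ethyl acetate (4:1), dried and redissolved in 50% CH3CN. Analysed by UPLC-Q-TOF (positive ESI) against matrix calibration, triplicate. DUR = %ID/g × body weight/100.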

[2] = format: in vivo; details: rat i.v., LC/MS
How it was run: as §1

5-HT1A receptor [3] = molecular target: T1, 5-HT1A receptor; test: Brain tissue specific binding ratio [; format: in vivo; details: rat i.v., Radioactivity
How it was run: (§2)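 Awake male Sprague-Dawley rats (220–260 g, 3 per group) got i.v. 0.5–1 mCi 18F-labelled test compound in 100 μL, containing 1, 11 or 18 nmol unlabelled compound. Killed 5 or 30 min later. Caudate, thalamus, hippocampus, brain stem, cerebellum, cortex and plasma (0.05–0.4 g) weighed and radioactivity-counted. Uptake given as DUR = %ID/g × body weight/100.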

[4] = format: in vivo; details: rat i.v., Radioactivity
How it was run: as §2

[5] = rat i.v., 1 nmol, 30 min, LC/MS
[6] = rat i.v., 11 nmol, 30 min, LC/MS
[7] = rat i.v., 18 nmol, 30 min, LC/MS

COc1ccccc1N1CCN(CCN(C(=O)c2ccc(F)cc2)c2ncccn2)CC1 [FPWAY, 4-Fluoro-N-{2-[4-(2-methoxyphenyl)-1-piperazinyl]ethyl}-N-(2-pyrimidinyl)benzamide]
Specific binding ratio [(DURtissue/DURCb)−1] Hippocampus (5-HT1A receptor [1]; rat i.v., 1 nmol, 5 min, LC/MS): 2.30 and 2.30±0.42 | Specific binding ratio [(DURtissue/DURCb)−1] brain stem (5-HT1A receptor [1]; rat i.v., 1 nmol, 5 min, LC/MS): 0.75±0.35 | Specific binding ratio [(DURtissue/DURCb)−1] caudate (5-HT1A receptor [1]; rat i.v., 1 nmol, 5 min, LC/MS): 0.30±0.13 | Specific binding ratio [(DURtissue/DURCb)−1] cortex (5-HT1A receptor [1]; rat i.v., 1 nmol, 5 min, LC/MS): 1.34±0.27 | Specific binding ratio [(DURtissue/DURCb)−1] thalamus (5-HT1A receptor [1]; rat i.v., 1 nmol, 5 min, LC/MS): 0.84±0.30 | Specific binding ratio [(DURtissue/DURCb)−1] Hippocampus (5-HT1A receptor [1]; [5]): 5.87 and 5.87±0.56 | Specific binding ratio [(DURtissue/DURCb)−1] brain stem (5-HT1A receptor [1]; [5]): 1.99±0.53 | Specific binding ratio [(DURtissue/DURCb)−1] caudate (5-HT1A receptor [1]; [5]): 0.95±0.06 | Specific binding ratio [(DURtissue/DURCb)−1] cortex (5-HT1A receptor [1]; [5]): 2.29±0.06 | Specific binding ratio [(DURtissue/DURCb)−1] thalamus (5-HT1A receptor [1]; [5]): 1.58±0.58 | Specific binding ratio [(DURtissue/DURCb)−1] Hippocampus (5-HT1A receptor [1]; [6]): 2.43 and 2.43±0.35 | Specific binding ratio [(DURtissue/DURCb)−1] brain stem (5-HT1A receptor [1]; [6]): 0.42±0.33 | Specific binding ratio [(DURtissue/DURCb)−1] caudate (5-HT1A receptor [1]; [6]): 0.65±0.31 | Specific binding ratio [(DURtissue/DURCb)−1] cortex (5-HT1A receptor [1]; [6]): 1.26±0.28 | Specific binding ratio [(DURtissue/DURCb)−1] thalamus (5-HT1A receptor [1]; [6]): 0.78±0.29 | specific binding ratio hippocampus (5-HT1A receptor [1]; rat i.v., 17 nmol, 30 min, hippocampus, LC/MS): 2.42 | Specific binding ratio [(DURtissue/DURCb)−1] Hippocampus (5-HT1A receptor [1]; [7]): 2.42±0.28 | Specific binding ratio [(DURtissue/DURCb)−1] brain stem (5-HT1A receptor [1]; [7]): 0.93±0.13 | Specific binding ratio [(DURtissue/DURCb)−1] caudate (5-HT1A receptor [1]; [7]): 0.67±0.31 | Specific binding ratio [(DURtissue/DURCb)−1] cortex (5-HT1A receptor [1]; [7]): 1.61±0.39 | Specific binding ratio [(DURtissue/DURCb)−1] thalamus (5-HT1A receptor [1]; [7]): 0.91±0.14 | saturability of binding with increasing mass dose (5-HT1A receptor [1]; rat, 1, 11 and 18 nmol mass doses, hippocampus): demonstrates saturability of binding | DUR Hippocampus ([2]; 1 nmol, 5 min): 4.28 %ID/g * body weight/100 and 4.28±0.35 %ID/g * body weight/100 | DUR brain stem ([2]; 1 nmol, 5 min): 2.36±0.35 %ID/g * body weight/100 | DUR caudate ([2]; 1 nmol, 5 min): 1.70±0.30 %ID/g * body weight/100 | DUR cerebellum ([2]; 1 nmol, 5 min): 1.31±0.21 %ID/g * body weight/100 | DUR cortex ([2]; 1 nmol, 5 min): 3.10±0.78 %ID/g * body weight/100 | DUR plasma ([2]; 1 nmol, 5 min): 0.49±0.17 %ID/g * body weight/100 | DUR thalamus ([2]; 1 nmol, 5 min): 2.39±0.45 %ID/g * body weight/100 | DUR Hippocampus ([2]; 1 nmol, 30 min): 2.20 %ID/g * body weight/100 and 2.20±0.38 %ID/g * body weight/100 | DUR brain stem ([2]; 1 nmol, 30 min): 0.98±0.05 %ID/g * body weight/100 | DUR caudate ([2]; 1 nmol, 30 min): 0.60±0.04 %ID/g * body weight/100 | DUR cerebellum ([2]; 1 nmol, 30 min): 0.32±0.08 %ID/g * body weight/100 | DUR cortex ([2]; 1 nmol, 30 min): 1.06±0.25 %ID/g * body weight/100 | DUR plasma ([2]; 1 nmol, 30 min): 0.21±0.07 %ID/g * body weight/100 | DUR thalamus ([2]; 1 nmol, 30 min): 0.81±0.02 %ID/g * body weight/100 | DUR Hippocampus ([2]; 11 nmol, 30 min): 0.79 %ID/g * body weight/100 and 0.79±0.08 %ID/g * body weight/100 | DUR brain stem ([2]; 11 nmol, 30 min): 0.32±0.05 %ID/g * body weight/100 | DUR caudate ([2]; 11 nmol, 30 min): 0.38±0.06 %ID/g * body weight/100 | DUR cerebellum ([2]; 11 nmol, 30 min): 0.23±0.03 %ID/g * body weight/100 | DUR cortex ([2]; 11 nmol, 30 min): 0.52±0.05 %ID/g * body weight/100 | DUR plasma ([2]; 11 nmol, 30 min): 0.13±0.02 %ID/g * body weight/100 | DUR thalamus ([2]; 11 nmol, 30 min): 0.41±0.08 %ID/g * body weight/100 | hippocampus uptake (DUR) ([2]; 17 nmol, 30 min, hippocampus): 0.53 | DUR Hippocampus ([2]; 18 nmol, 30 min): 0.53±0.03 %ID/g * body weight/100 | DUR brain stem ([2]; 18 nmol, 30 min): 0.30±0.05 %ID/g * body weight/100 | DUR caudate ([2]; 18 nmol, 30 min): 0.25±0.08 %ID/g * body weight/100 | DUR cerebellum ([2]; 18 nmol, 30 min): 0.16±0.02 %ID/g * body weight/100 | DUR cortex ([2]; 18 nmol, 30 min): 0.41±0.18 %ID/g * body weight/100 | DUR plasma ([2]; 18 nmol, 30 min): 0.33±0.11 %ID/g * body weight/100 | DUR thalamus ([2]; 18 nmol, 30 min): 0.30±0.04 %ID/g * body weight/100

COc1ccccc1N1CCN(CCN(C(=O)c2ccc(F)cc2)c2ncccn2)CC1 [[^18F]FPWAY, 4-Fluoro-N-{2-[4-(2-methoxyphenyl)-1-piperazinyl]ethyl}-N-(2-pyrimidinyl)benzamide]
Specific binding ratio [(DURtissue/DURCb)−1] Hippocampus (5-HT1A receptor [3]; 1 nmol, 5 min): 1.95±0.45 | Specific binding ratio [(DURtissue/DURCb)−1] brain stem (5-HT1A receptor [3]; 1 nmol, 5 min): 0.63±0.08 | Specific binding ratio [(DURtissue/DURCb)−1] caudate (5-HT1A receptor [3]; 1 nmol, 5 min): 0.38±0.06 | Specific binding ratio [(DURtissue/DURCb)−1] cortex (5-HT1A receptor [3]; 1 nmol, 5 min): 1.41±0.13 | Specific binding ratio [(DURtissue/DURCb)−1] thalamus (5-HT1A receptor [3]; 1 nmol, 5 min): 0.64±0.04 | Specific binding ratio [(DURtissue/DURCb)−1] Hippocampus (5-HT1A receptor [3]; 1 nmol, 30 min): 5.38±0.23 | Specific binding ratio [(DURtissue/DURCb)−1] brain stem (5-HT1A receptor [3]; 1 nmol, 30 min): 1.12±0.06 | Specific binding ratio [(DURtissue/DURCb)−1] caudate (5-HT1A receptor [3]; 1 nmol, 30 min): 0.53±0.17 | Specific binding ratio [(DURtissue/DURCb)−1] cortex (5-HT1A receptor [3]; 1 nmol, 30 min): 2.04±0.18 | Specific binding ratio [(DURtissue/DURCb)−1] thalamus (5-HT1A receptor [3]; 1 nmol, 30 min): 1.29±0.13 | Specific binding ratio [(DURtissue/DURCb)−1] Hippocampus (5-HT1A receptor [3]; 11 nmol, 30 min): 2.72±0.37 | Specific binding ratio [(DURtissue/DURCb)−1] brain stem (5-HT1A receptor [3]; 11 nmol, 30 min): 0.68±0.14 | Specific binding ratio [(DURtissue/DURCb)−1] caudate (5-HT1A receptor [3]; 11 nmol, 30 min): 0.33±0.06 | Specific binding ratio [(DURtissue/DURCb)−1] cortex (5-HT1A receptor [3]; 11 nmol, 30 min): 1.26±0.11 | Specific binding ratio [(DURtissue/DURCb)−1] thalamus (5-HT1A receptor [3]; 11 nmol, 30 min): 0.70±0.12 | Specific binding ratio [(DURtissue/DURCb)−1] Hippocampus (5-HT1A receptor [3]; 18 nmol, 30 min): 2.57±0.21 | Specific binding ratio [(DURtissue/DURCb)−1] brain stem (5-HT1A receptor [3]; 18 nmol, 30 min): 0.85±0.26 | Specific binding ratio [(DURtissue/DURCb)−1] caudate (5-HT1A receptor [3]; 18 nmol, 30 min): 0.63±0.34 | Specific binding ratio [(DURtissue/DURCb)−1] cortex (5-HT1A receptor [3]; 18 nmol, 30 min): 1.81±0.83 | Specific binding ratio [(DURtissue/DURCb)−1] thalamus (5-HT1A receptor [3]; 18 nmol, 30 min): 0.90±0.13 | DUR Hippocampus ([4]; 1 nmol, 5 min): 4.50 %ID/g * body weight/100 and 4.50±0.41 %ID/g * body weight/100 | DUR brain stem ([4]; 1 nmol, 5 min): 2.53±0.48 %ID/g * body weight/100 | DUR caudate ([4]; 1 nmol, 5 min): 2.14±0.27 %ID/g * body weight/100 | DUR cerebellum ([4]; 1 nmol, 5 min): 1.55±0.24 %ID/g * body weight/100 | DUR cortex ([4]; 1 nmol, 5 min): 3.75±0.74 %ID/g * body weight/100 | DUR thalamus ([4]; 1 nmol, 5 min): 2.54±0.43 %ID/g * body weight/100 | DUR Hippocampus ([4]; 1 nmol, 30 min): 2.34±0.22 %ID/g * body weight/100 | DUR brain stem ([4]; 1 nmol, 30 min): 0.78±0.08 %ID/g * body weight/100 | DUR caudate ([4]; 1 nmol, 30 min): 0.56±0.01 %ID/g * body weight/100 | DUR cerebellum ([4]; 1 nmol, 30 min): 0.36±0.05 %ID/g * body weight/100 | DUR cortex ([4]; 1 nmol, 30 min): 1.12±0.18 %ID/g * body weight/100 | DUR thalamus ([4]; 1 nmol, 30 min): 0.84±0.06 %ID/g * body weight/100 | DUR Hippocampus ([4]; 11 nmol, 30 min): 0.83±0.03 %ID/g * body weight/100 | DUR brain stem ([4]; 11 nmol, 30 min): 0.37±0.05 %ID/g * body weight/100 | DUR caudate ([4]; 11 nmol, 30 min): 0.30±0.02 %ID/g * body weight/100 | DUR cerebellum ([4]; 11 nmol, 30 min): 0.22±0.02 %ID/g * body weight/100 | DUR cortex ([4]; 11 nmol, 30 min): 0.50±0.04 %ID/g * body weight/100 | DUR thalamus ([4]; 11 nmol, 30 min): 0.38±0.02 %ID/g * body weight/100 | DUR Hippocampus ([4]; 18 nmol, 30 min): 0.53±0.02 %ID/g * body weight/100 | DUR brain stem ([4]; 18 nmol, 30 min): 0.27±0.03 %ID/g * body weight/100 | DUR caudate ([4]; 18 nmol, 30 min): 0.24±0.04 %ID/g * body weight/100 | DUR cerebellum ([4]; 18 nmol, 30 min): 0.15±0.01 %ID/g * body weight/100 | DUR cortex ([4]; 18 nmol, 30 min): 0.41±0.13 %ID/g * body weight/100 | DUR thalamus ([4]; 18 nmol, 30 min): 0.28±0.02 %ID/g * body weight/100
